# Laboratory results reported in ChEMBL document CHEMBL3580574, “Design, Synthesis, and Biological Evaluation of Hexacyclic Tetracyclines as Potent, Broad Spectrum Antibacterial Agents” (J Med Chem, 2015).
# Legend:
# Assay type in all cases: functional
# Staphylococcus aureus [1] = assay: Antibacterial activity against Staphylococcus aureus 101 ATCC 29213 assessed as bacterial growth inhibition by susceptibility testing assay; settings: Staphylococcus aureus, 101 ATCC 29213; read-out: MIC
# How it was run: (§1)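 Broth microdilution MIC per CLSI in cation-adjusted Mueller Hinton broth, made fresh and held at 4 °C before testing. Medium supplemented with lysed horse blood where appropriate. Compound stocks prepared and serially diluted in sterile deionized water. Runs were accepted against QC ranges for comparator antibiotics and ATCC QC strains.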
# Staphylococcus aureus [2] = assay: Antibacterial activity against methicillin-resistant, tet(M) tetracycline-resistant Staphylococcus aureus 161 assessed as bacterial growth inhibition by susceptibility testing assay; settings: Staphylococcus aureus, 161; read-out: MIC
# How it was run: (§2)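 Broth microdilution MIC per CLSI in 96-well plates; compound stocks prepared and serially diluted in sterile deionized water; cation-adjusted Mueller Hinton broth prepared fresh and held at 4 °C before testing, supplemented with lysed horse blood as appropriate; runs accepted when comparator antibiotics fell within QC ranges for appropriate ATCC quality control strains.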
# Staphylococcus aureus [3] = assay: Antibacterial activity against tet(K) tetracycline-resistant Staphylococcus aureus 158 assessed as bacterial growth inhibition by susceptibility testing assay; settings: Staphylococcus aureus, 158; read-out: MIC
# Enterococcus faecalis = assay: Antibacterial activity against tet(M) tetracycline-resistant Enterococcus faecalis 327 assessed as bacterial growth inhibition by susceptibility testing assay; settings: Enterococcus faecalis, 327; read-out: MIC; how it was run: as §2
# Enterococcus faecium = assay: Antibacterial activity against tet(M) tetracycline-resistant Enterococcus faecium 404 assessed as bacterial growth inhibition by susceptibility testing assay; settings: Enterococcus faecium, 404; read-out: MIC
# Streptococcus pneumoniae = assay: Antibacterial activity against tet(M) tetracycline-resistant Streptococcus pneumoniae 160 assessed as bacterial growth inhibition by susceptibility testing assay; settings: Streptococcus pneumoniae, 160; read-out: MIC
# Escherichia coli [4] = assay: Antibacterial activity against Escherichia coli 107 ATCC 25922 assessed as bacterial growth inhibition by susceptibility testing assay; settings: Escherichia coli, 107 ATCC 25922; read-out: MIC; how it was run: as §1
# Escherichia coli [5] = assay: Antibacterial activity against tet(A) tetracycline-resistant Escherichia coli 155 assessed as bacterial growth inhibition by susceptibility testing assay; settings: Escherichia coli, 155; read-out: MIC; how it was run: as §2
# Klebsiella pneumoniae = assay: Antibacterial activity against Klebsiella pneumoniae 457 harboring CTX-M-15 gene assessed as bacterial growth inhibition by susceptibility testing assay; settings: Klebsiella pneumoniae, 457; read-out: MIC; how it was run: as §2
# Proteus mirabilis = assay: Antibacterial activity against Proteus mirabilis 385 assessed as bacterial growth inhibition by susceptibility testing assay; settings: Proteus mirabilis, 385; read-out: MIC; how it was run: as §1
# Pseudomonas aeruginosa = assay: Antibacterial activity against Pseudomonas aeruginosa 555 BAA-47 assessed as bacterial growth inhibition by susceptibility testing assay; settings: Pseudomonas aeruginosa, 555 BAA-47; read-out: MIC; how it was run: as §1
# Enterobacter cloacae = assay: Antibacterial activity against tet(A) tetracycline-resistant Enterobacter cloacae 603 assessed as bacterial growth inhibition by susceptibility testing assay; settings: Enterobacter cloacae, 603; read-out: MIC; how it was run: as §2
# Acinetobacter baumannii = assay: Antibacterial activity against tet(B) tetracycline-resistant Acinetobacter baumannii 250 assessed as bacterial growth inhibition by susceptibility testing assay; settings: Acinetobacter baumannii, 250; read-out: MIC; how it was run: as §2
# [6] = test system: Stenotrophomonas maltophilia; assay: Antibacterial activity against Stenotrophomonas maltophilia 256 assessed as bacterial growth inhibition by susceptibility testing assay; settings: Stenotrophomonas maltophilia, 256; read-out: MIC
# How it was run: (§3)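 Medium supplemented with lysed horse blood where appropriate. Compound stocks prepared and serially diluted in sterile deionized water. Runs were accepted against QC ranges for comparator antibiotics and ATCC QC strains.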
# Burkholderia cenocepacia = assay: Antibacterial activity against Burkholderia cenocepacia 240 assessed as bacterial growth inhibition by susceptibility testing assay; settings: Burkholderia cenocepacia, 240; read-out: MIC; how it was run: as §3
SMILES,MIC (Staphylococcus aureus [1]) [µg/mL],MIC (Staphylococcus aureus [2]) [µg/mL],MIC (Staphylococcus aureus [3]) [µg/mL],MIC (Enterococcus faecalis) [µg/mL],MIC (Enterococcus faecium) [µg/mL],MIC (Streptococcus pneumoniae) [µg/mL],MIC (Escherichia coli [4]) [µg/mL],MIC (Escherichia coli [5]) [µg/mL],MIC (Klebsiella pneumoniae) [µg/mL],MIC (Proteus mirabilis) [µg/mL],MIC (Pseudomonas aeruginosa) [µg/mL],MIC (Enterobacter cloacae) [µg/mL],MIC (Acinetobacter baumannii) [µg/mL],MIC [6] [µg/mL],MIC (Burkholderia cenocepacia) [µg/mL]
CN(C)[C@@H]1C(O)=C(C(N)=O)C(=O)[C@@]2(O)C(O)=C3C(=O)c4c(O)c5c(c(OC(F)(F)F)c4C[C@H]3C[C@@H]12)[C@@H]1[C@H](CN5)CC2COCCN21 (stereo not given in full),2,4,0.5,0.5,0.25,0.0625,4,16,> 32,> 32,> 32,> 32,16,16,> 32
CC1C[C@H]2CNc3c(O)c4c(c(OC(F)(F)F)c3[C@H]2N1C)C[C@H]1C[C@H]2[C@H](N(C)C)C(O)=C(C(N)=O)C(=O)[C@@]2(O)C(O)=C1C4=O (stereo not given in full),0.0312,0.0312,≤ 0.0156,≤ 0.0156,0.0312,≤ 0.0156,≤ 0.0156,0.0625,2,2,8,2,1,0.25,16
CCN1CC[C@H]2CNc3c(O)c4c(c(F)c3[C@H]21)C[C@H]1C[C@H]2[C@H](N(C)C)C(O)=C(C(N)=O)C(=O)[C@@]2(O)C(O)=C1C4=O,0.25,0.5,0.0625,0.125,0.0625,≤ 0.0156,0.0625,0.25,1,1,8,0.5,2,1,16
CN(C)[C@@H]1C(O)=C(C(N)=O)C(=O)[C@@]2(O)C(O)=C3C(=O)c4c(O)c5c(c(F)c4C[C@H]3C[C@@H]12)[C@@H]1[C@@H](CCN1CCO)CN5,2,4,0.25,1,1,0.125,1,16,4,8,32,16,> 32,32,> 32
CN(C)[C@@H]1C(O)=C(C(N)=O)C(=O)[C@@]2(O)C(O)=C3C(=O)c4c(O)c5c(c(F)c4C[C@H]3C[C@@H]12)[C@@H]1[C@@H](CCN1CCNCC(F)F)CN5,0.5,1,0.0312,0.125,0.0625,≤ 0.0156,0.25,4,4,8,> 32,8,8,4,32
CN(C)[C@@H]1C(O)=C(C(N)=O)C(=O)[C@@]2(O)C(O)=C3C(=O)c4c(O)c5c(c(OC(F)(F)F)c4C[C@H]3C[C@@H]12)[C@@H]1[C@H](CN5)CC2CCCCN21 (stereo not given in full),0.0625,0.25,≤ 0.0156,0.0312,≤ 0.0156,≤ 0.0156,≤ 0.0156,0.125,4,4,16,4,2,1,8
CN(C)[C@@H]1C(O)=C(C(N)=O)C(=O)[C@@]2(O)C(O)=C3C(=O)c4c(O)c5c(c(OC(F)(F)F)c4C[C@H]3C[C@@H]12)C1NCCC1CN5 (mixture of isomers),0.5,2,0.25,0.5,0.25,0.25,0.5,2,2,4,32,8,> 32,16,> 32
CN(C)[C@@H]1C(O)=C(C(N)=O)C(=O)[C@@]2(O)C(O)=C3C(=O)c4c(O)c5c(c(OC(F)(F)F)c4C[C@H]3C[C@@H]12)[C@@H]1[C@@H](CCN1C)CN5,0.0625,0.125,≤ 0.0156,0.0312,≤ 0.0156,≤ 0.0156,≤ 0.0156,0.0312,0.5,2,8,0.5,1,0.25,8
